Data: ChEMBL document CHEMBL1127424, “7-azetidinylquinolones as antibacterial agents. 2. Synthesis and biological activity of 7-(2,3-disubstituted-1-azetidinyl)-4-oxoquinoline- and -1,8-naphthyridine-3-carboxylic acids. Properties and structure-activity relationships of quinolones with an azetidine moiety” (J Med Chem, 1994)
Values after ≈ are worked out from the molar mass of the structure shown.

Columns and labels:
[1] = AUC (0-4 hr) ug/ml/h; format: ADME, cell-free; parameters: time < 4 hr; concentration or dose not given beside the values; settings: plasma
Summary of the method: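 Mice dosed once orally at 50 mg/kg; blood taken from groups of six mice at 0.5, 1, 2 and 4 h. Serum drug assayed by disk agar diffusion bioassay (Bacillus subtilis ATCC 6633 on Seed Agar, 37 °C, 18 h), giving total activity.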

[2] = HPLC capacity factor (k'); format: ADME
Summary of the method: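 Ion-pair reversed-phase HPLC on ODS-2 (10 μm) at 45 °C. Mobile phase: 10 mM sodium heptanesulfonate plus 50 mM KH2PO4 (pH 3.5)–methanol 45:55, 1 mL/min. Samples at 100 μg/mL in DMF, injected in duplicate, UV 280 nm. k' = (tR − t0)/t0.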

[3] = Solubility (buffer pH 7.4); format: physicochemical; settings: read-out: S
Summary of the method: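 Excess solid shaken in 0.05 M phosphate buffer pH 7.4 for 24 h at 25 °C. Suspension filtered through 0.22 μm, discarding the first portion. Filtrate diluted in 0.1 N HCl or 0.1 N NaOH and read by UV at the compound's absorbance maximum.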

Bacillus cereus = assay: In vitro minimum inhibitory concentration for Bacillus cereus ATCC 11778; format: functional
Summary of the method: (§1)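 Serial 2-fold agar dilution in Mueller Hinton medium, run alongside a reference quinolone. Inoculum adjusted to 10⁸ cfu/mL; compound range 0.007–16 μg/mL.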

Bacillus subtilis = assay: In vitro minimum inhibitory concentration for Bacillus subtilis ATCC 6633; format: functional; summary of the method: as §1
Escherichia coli = assay: In vitro minimum inhibitory concentration for Escherichia coli ATCC 10799; format: functional; summary of the method: as §1
Enterobacter cloacae = assay: In vitro minimum inhibitory concentration for Enterobacter cloacae ATCC 23355; format: functional
Klebsiella pneumoniae = assay: In vitro minimum inhibitory concentration to inhibit Klebsiella pneumoniae ATCC 10031; format: functional; summary of the method: as §1
Morganella morganii = assay: In vitro minimum inhibitory concentration for Morganella morganii ATCC 8019; format: functional; summary of the method: as §1
Proteus vulgaris = assay: In vitro minimum inhibitory concentration for Proteus vulgaris ATCC 8427; format: functional; summary of the method: as §1
[4] = tested on: Staphylococcus epidermidis; assay: In vitro minimum inhibitory concentration for Staphylococcus epidermidis ATCC 155-1; format: functional; summary of the method: as §1
Staphylococcus aureus = assay: In vitro minimum inhibitory concentration for Staphylococcus aureus ATCC 25178; format: functional; summary of the method: as §1
Enterococcus faecalis = assay: In vitro minimum inhibitory concentration for Streptococcus faecalis ATCC 10541; format: functional; summary of the method: as §1
Pseudomonas aeruginosa = assay: In vitro minimum inhibitory concentration for Pseudomonas aeruginosa ATCC 10145; format: functional; summary of the method: as §1
[5] = Measured ionization constant (pKa); format: physicochemical; settings: read-out: pKa1
Summary of the method: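 Spectrophotometric titration at 20 ± 1 °C, 0.1 M ionic strength, pH varied with H2SO4 or NaOH made up in the compound stock. Absorbance followed at compound-specific wavelengths chosen from 200–400 nm scans. pKa1 and pKa2 taken as the inflection points of the two-step absorbance vs pH curve.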

Mus musculus [6] = assay: Evaluation of efficacy on systemic infections Escherichia coli HM-42, after oral administration in mice; format: functional
Summary of the method: (§2)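 Single oral dose given immediately after infection, one of four doses per group, chosen from in vitro activity. Survival scored after one week. ED50 (total mg/kg protecting 50%) interpolated from survival rates.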

Mus musculus [7] = assay: Evaluation of efficacy on systemic infections Pseudomonas aeruginosa HS-116, after oral administration in mice; format: functional; summary of the method: as §2
Mus musculus [8] = assay: Evaluation of efficacy on systemic infections Staphylococcus aureus HS-93, after oral administration in mice; format: functional; summary of the method: as §2

| Compound | AUC [1] [ng·h/mL] | Log k' [2] | solubility [3] [µg/mL] | MIC (Bacillus cereus) [µg/mL] | MIC (Bacillus subtilis) [µg/mL] | MIC (Escherichia coli) [µg/mL] | MIC (Enterobacter cloacae) [µg/mL] | MIC (Klebsiella pneumoniae) [µg/mL] | MIC (Morganella morganii) [µg/mL] | MIC (Proteus vulgaris) [µg/mL] | MIC [4] [µg/mL] | MIC (Staphylococcus aureus) [µg/mL] | MIC (Enterococcus faecalis) [µg/mL] | MIC (Pseudomonas aeruginosa) [µg/mL] | pKa [5] | ED50 (Mus musculus [6]) [mg/kg] | ED50 (Mus musculus [7]) [mg/kg] | ED50 (Mus musculus [8]) [mg/kg] |
| --- | --- | --- | --- | --- | --- | --- | --- | --- | --- | --- | --- | --- | --- | --- | --- | --- | --- | --- |
| C[C@H]1[C@H](N)CN1c1c(F)cc2c(=O)c(C(=O)O)cn(-c3ccc(F)cc3)c2c1Cl | – | 0.2581 | – | 0.03 (≈ 0.0715 µM) | 0.03 (≈ 0.0715 µM) | 0.06 (≈ 0.143 µM) | 0.06 (≈ 0.143 µM) | 0.03 (≈ 0.0715 µM) | 0.06 (≈ 0.143 µM) | 0.25 (≈ 0.596 µM) | 0.06 (≈ 0.143 µM) | 0.03 (≈ 0.0715 µM) | 0.25 (≈ 0.596 µM) | 0.25 (≈ 0.596 µM) | – | 3.6 | 37.9 | 1.3 |
| CC1(C)[C@@H](N)CN1c1c(F)cc2c(=O)c(C(=O)O)cn(C3CC3)c2c1F | – | 0.1903 | – | 0.12 (≈ 0.33 µM) | 0.015 (≈ 0.0413 µM) | 0.12 (≈ 0.33 µM) | 0.06 (≈ 0.165 µM) | 0.03 (≈ 0.0826 µM) | 0.12 (≈ 0.33 µM) | 0.25 (≈ 0.688 µM) | 0.12 (≈ 0.33 µM) | 0.12 (≈ 0.33 µM) | 0.5 (≈ 1.38 µM) | 2 (≈ 5.5 µM) | – | – | – | – |
| C[C@H]1[C@H](N)CN1c1c(F)cc2c(=O)c3c(=O)[nH]sc3n(C3CC3)c2c1F | – | 0.1134 | – | 0.06 (≈ 0.159 µM) | 0.06 (≈ 0.159 µM) | 0.12 (≈ 0.317 µM) | 0.03 (≈ 0.0793 µM) | 0.03 (≈ 0.0793 µM) | 0.06 (≈ 0.159 µM) | 0.12 (≈ 0.317 µM) | 0.12 (≈ 0.317 µM) | 0.12 (≈ 0.317 µM) | 0.25 (≈ 0.661 µM) | 1 (≈ 2.64 µM) | – | – | – | – |
| Nc1c(F)c(N2CC(N)C2)c(F)c2c1c(=O)c(C(=O)O)cn2C1CC1 | – | -0.0505 | – | – | – | – | – | – | – | – | – | – | – | – | 6.65 | – | – | – |
| C[C@H]1[C@H](N)CN1c1nc2c(cc1F)c(=O)c(C(=O)O)cn2C(C)(C)C | 16500 | 0.1644 | – | 0.12 (≈ 0.344 µM) | 0.015 (≈ 0.0431 µM) | 0.06 (≈ 0.172 µM) | 0.06 (≈ 0.172 µM) | 0.015 (≈ 0.0431 µM) | 0.12 (≈ 0.344 µM) | 0.25 (≈ 0.718 µM) | 0.12 (≈ 0.344 µM) | 0.12 (≈ 0.344 µM) | 1 (≈ 2.87 µM) | 2 (≈ 5.74 µM) | – | – | – | – |
| C[C@H]1[C@H](N)CN1c1cc2c(cc1F)c(=O)c(C(=O)O)cn2CCF | – | -0.1459 | – | 1 (≈ 2.96 µM) | 0.25 (≈ 0.741 µM) | 0.25 (≈ 0.741 µM) | 0.12 (≈ 0.356 µM) | 0.12 (≈ 0.356 µM) | 0.12 (≈ 0.356 µM) | 1 (≈ 2.96 µM) | 1 (≈ 2.96 µM) | 1 (≈ 2.96 µM) | 2 (≈ 5.93 µM) | 2 (≈ 5.93 µM) | – | – | – | – |

Continued, in another order:

| AUC [1] [ng·h/mL] | Log k' [2] | solubility [3] [µg/mL] | MIC (Bacillus cereus) [µg/mL] | MIC (Bacillus subtilis) [µg/mL] | MIC (Escherichia coli) [µg/mL] | MIC (Enterobacter cloacae) [µg/mL] | MIC (Klebsiella pneumoniae) [µg/mL] | MIC (Morganella morganii) [µg/mL] | MIC (Proteus vulgaris) [µg/mL] | MIC [4] [µg/mL] | MIC (Staphylococcus aureus) [µg/mL] | MIC (Enterococcus faecalis) [µg/mL] | MIC (Pseudomonas aeruginosa) [µg/mL] | pKa [5] | Compound | ED50 (Mus musculus [6]) [mg/kg] | ED50 (Mus musculus [7]) [mg/kg] | ED50 (Mus musculus [8]) [mg/kg] |
| --- | --- | --- | --- | --- | --- | --- | --- | --- | --- | --- | --- | --- | --- | --- | --- | --- | --- | --- |
| 3600 | 0.1708 | 42.2 (≈ 122 µM) | 0.25 (≈ 0.724 µM) | 0.015 (≈ 0.0434 µM) | 0.12 (≈ 0.347 µM) | 0.12 (≈ 0.347 µM) | 0.015 (≈ 0.0434 µM) | 0.25 (≈ 0.724 µM) | 0.25 (≈ 0.724 µM) | 0.25 (≈ 0.724 µM) | 0.25 (≈ 0.724 µM) | 4 (≈ 11.6 µM) | 2 (≈ 5.79 µM) | – | CC[C@H]1[C@@H](N)CN1c1cc2c(cc1F)c(=O)c(C(=O)O)cn2C1CC1 | – | – | – |
| – | – | – | – | – | – | – | – | – | – | – | – | – | – | 6.46 | CC[N+](C)(C)C1CN(c2cc3c(cc2F)c(=O)c(C(=O)O)cn3C2CC2)C1 | – | – | – |
| – | 0.599 | – | 0.12 (≈ 0.346 µM) | 0.03 (≈ 0.0866 µM) | 0.25 (≈ 0.722 µM) | 0.25 (≈ 0.722 µM) | 0.12 (≈ 0.346 µM) | 0.5 (≈ 1.44 µM) | 0.25 (≈ 0.722 µM) | 0.12 (≈ 0.346 µM) | 0.25 (≈ 0.722 µM) | 2 (≈ 5.77 µM) | 2 (≈ 5.77 µM) | – | C[C@H]1N(c2cc3c(cc2F)c(=O)c(C(=O)O)cn3C2CC2)C[C@]1(C)O | – | – | – |
| – | 0.462 | – | 0.25 (≈ 0.714 µM) | 0.015 (≈ 0.0428 µM) | 0.5 (≈ 1.43 µM) | 0.25 (≈ 0.714 µM) | 0.015 (≈ 0.0428 µM) | 0.5 (≈ 1.43 µM) | 0.25 (≈ 0.714 µM) | 0.25 (≈ 0.714 µM) | 0.25 (≈ 0.714 µM) | 2 (≈ 5.71 µM) | 8 (≈ 22.8 µM) | – | C[C@H]1[C@@H](O)CN1c1c(F)cc2c(=O)c(C(=O)O)cn(C3CC3)c2c1F | – | – | – |
| – | 0.679 | – | 0.5 (≈ 1.37 µM) | 0.12 (≈ 0.329 µM) | 1 (≈ 2.74 µM) | 0.5 (≈ 1.37 µM) | 0.5 (≈ 1.37 µM) | 1 (≈ 2.74 µM) | 0.5 (≈ 1.37 µM) | 0.5 (≈ 1.37 µM) | 1 (≈ 2.74 µM) | 8 (≈ 22 µM) | 8 (≈ 22 µM) | – | CC[C@H]1[C@@H](O)CN1c1c(F)cc2c(=O)c(C(=O)O)cn(C3CC3)c2c1F | – | – | – |
| – | 0.529 | – | 1 (≈ 2.89 µM) | 0.06 (≈ 0.173 µM) | 2 (≈ 5.77 µM) | 0.5 (≈ 1.44 µM) | 0.5 (≈ 1.44 µM) | 1 (≈ 2.89 µM) | 0.5 (≈ 1.44 µM) | 0.5 (≈ 1.44 µM) | 1 (≈ 2.89 µM) | 8 (≈ 23.1 µM) | 8 (≈ 23.1 µM) | – | CC[C@H]1[C@@H](O)CN1c1cc2c(cc1F)c(=O)c(C(=O)O)cn2C1CC1 | – | – | – |
